Measured values: PMC2720252 (Regenerative medicine, 2009)

How the values were obtained:
[1] = test system: 5 mm excisional wounds on adult CD-1 mice; assay: Full-thickness 5 mm excisional wound closure in adult mice; assay type: in vivo, mouse
In short: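 Adult CD-1 mice received 5 mm full-thickness excisional wounds treated with 20% pluronic gel alone (n = 102) or with 60 μM peptide (n = 95). Gel was applied at wounding and again 24 h later. Wounds were imaged under anaesthesia at 1, 4, 7 and 10 days, and area was measured blind to treatment. There were nine independent experiments with 8–16 animals per group. Analysis used t-test with Bonferroni correction.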

[2] = test system: wounded skin of neonatal mice; assay: Detection and distribution of peptide in wounded skin; assay type: in vivo, mouse; settings: whole-mount skin, 60 μM, 2 h postwounding, streptavidin (Alexa 594) confocal
[3] = test system: Cx43-expressing HeLa cells; settings: cited from earlier work
Cx43 = assay: Quantitative immunolabeling of Cx43 and ZO-1 in wound epidermis; assay type: in vivo; settings: adult mouse wound epidermis, 24 h
In short: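 Paired peptide-treated and control wounds were taken from the same five adult mice. Peptide was given at 60 μM in 20% pluronic gel. Sections taken 24 h after injury were labelled with Cx43 and ZO-1 antibodies plus DAPI and imaged by laser scanning confocal microscopy. Epidermal Cx43 particle size, numerical density and total immunolabelled area were quantified.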

[4] = test system: neutrophils at adult mouse excisional skin injuries; assay: Neutrophil counts in H&E sections of adult excisional wounds; assay type: in vivo; settings: 24 h and 4 days, three treatment and three control wounds, p < 0.01-0.001
[5] = test system: neutrophils at 2 mm excisional wounds on neonatal mice; assay: Whole-mount myeloperoxidase neutrophil density assay in neonatal wounds; assay type: in vivo, mouse; settings: 48 h postwounding
In short: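 Two-day-old pups were sedated by hypothermia and given bilateral 2 mm punch wounds at least 1 cm apart; one wound per mouse received 60 μM peptide and the other vehicle. For the 48 h harvest, treatment was repeated at 24 h. Myeloperoxidase-positive cells were grid-counted blind. Analysis used Wilcoxon matched-pairs test.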

[6] = test system: healed excisional wounds of adult mice; assay: Tensile testing to failure of skin strips with healed wounds; assay type: in vivo, mouse; settings: 3 months postwounding
[7] = test system: 5 mm excisional wounds on adult CD-1 mice; assay type: in vivo, mouse; settings: two blinded observers, vs vehicle
In short: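 Adult CD-1 mice received full-thickness 5 mm excisional wounds, treated immediately and again at 24 h with 20% pluronic gel with or without 60 μM peptide. Wound images were scored 0–5 by two observers blind to treatment. Redness/swelling was scored at 24 h and 4 days, and appearance/scarring (discoloration, smoothness) at 7 and 10 days. Each wound's score was the mean of both observers. Data came from nine experiments.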

[8] = test system: second PDZ domain (PDZ2) of zonula occludens (ZO)-1; settings: cited from earlier work
[9] = adult mice, 5 mm excisional wound, 10-day time course, vs controls

RQPKIWFPNRRKPWKKRPRPDDLEI [ACT1]
healed appearance (qualitative) [1, 9]: less discolored appearance | swelling / inflammation of wound (qualitative) [1, 9]: less swollen and inflamed | experiments with significantly accelerated closure rate ([1]; nine independent experiments, 8-16 animals per group): eight of the nine experiments | spread of peptide in tissue after application to wound [2]: could be observed in tissues surrounding the wound edges | Cx43 distribution and levels ([3]; Cx43-expressing HeLa cells): redistribution of Cx43 from a detergent-soluble to an insoluble fraction without causing changes in overall levels of the protein | GJ aggregate size and number ([3]; Cx43-expressing HeLa cells): increase in the size and decrease in the number of GJ aggregates | subcellular targeting of peptide ([3]; HeLa cells): Cytoplasmic targeting | apically localized ZO-1 staining proximal to wound edge (Cx43): reduction appeared to be more pronounced | average size of Cx43 particles (GJs) (Cx43; paired wounds on five mice): significant (p < 0.05) overall increase | numerical density of Cx43 particles (Cx43; paired wounds on five mice): significantly (p < 0.05) reduced | neutrophil density [4]: significant decreases | localisation of neutrophils at wound [5]: frequently sequestered in blood vessels | overall appearance of healed wounds [6]: improvement in overall appearance of the healed wounds is maintained | scarring/overall appearance score (0-5) ([7]; 7 and 10 days postwounding): significantly improved | wound redness score (0-5) ([7]; 24 h and 4 days postwounding): significantly decreased | effect on Cx43-ZO-1 interaction [8]: competitively inhibiting the interaction of endogenous Cx43 molecules with ZO-1
